In ChEMBL document CHEMBL3872218, “Synthesis and T-type calcium channel-blocking effects of aryl(1,5-disubstituted-pyrazol-3-yl)methyl sulfonamides for neuropathic pain treatment” (Eur J Med Chem, 2016):
pIC50: −log10 of the molar value.

Legend:
Rattus norvegicus [1] = experiment: Antineuropathic pain activity in rat spinal nerve ligation model assessed as effect on cold allodynia by measuring frequency of paw withdrawal at 100 mg/kg, po measured at 1 hr relative to control; assay type: functional
Outline: (§1)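 Spinal nerve ligation rats tested 2 weeks after nerve surgery, 100 mg/kg oral, n = 4 per group. Behaviour re-tested at 1, 3 and 5 h after dosing. Mechanical allodynia: von Frey filament applied five times, every 3–4 s, to the hind paw on a wire mesh floor. Cold allodynia: acetone applied to the plantar hind paw on a metal mesh floor.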

Rattus norvegicus [2] = experiment: Antineuropathic pain activity in rat spinal nerve ligation model assessed as effect on mechanical allodynia by measuring frequency of paw withdrawal at 100 mg/kg, po measured at 1 hr relative to control; assay type: functional; outline: as §1
[3] = Plasma concentration in Sprague-Dawley rat at 10 mg/kg, po at 2 hrs post dose; assay type: ADME, organism-based
CYP2C9 = CYP2C9 (Homo sapiens, UniProt P11712); experiment: Inhibition of human CYP2C9 assessed as remaining activity at 10 uM using vivid CYP450 substrate measured after 15 mins by fluorescence assay relative to sulfaphenazol; assay type: ADME; settings: probe vivid CYP450 substrate, read-out: Activity
Outline: (§2)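 Vivid fluorescence CYP assay: test compound at […] in water, mixed with BACULOSOMES master pre-mix and regeneration system, preincubated 15 min at 37 °C. Reaction started with Vivid substrate and NADPH. Remaining activity read by fluorescence as % of control, triplicate, mean ± SD. Isoform-specific reference inhibitors: α-naphthoflavone (1A2), sulfaphenazole (2C9), quinidine (2D6), ketoconazole (3A4).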

Rattus norvegicus [4] = experiment: Antineuropathic pain activity in rat spinal nerve ligation model assessed as effect on cold allodynia by measuring frequency of paw withdrawal at 100 mg/kg, po measured at 1 hr relative to gabapentin; assay type: functional; outline: as §1
[5] = Drug uptake in Sprague-Dawley rat brain at 10 mg/kg, iv at 2 hrs post dose; assay type: ADME, organism-based; settings: read-out: Drug uptake
[6] = biological target: T1, Voltage-dependent T-type calcium channel subunit alpha-1G (Homo sapiens, UniProt O43497); experiment: Inhibition of Cav3.1 alpha1G (unknown origin) expressed in HEK293 cells by whole-cell patch clamp method; assay type: cell-based
Outline: (§3)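 Whole-cell patch clamp on HEK293 cells expressing Cav3.1 or Cav3.2. T-type currents evoked every 15 s by a 50-ms step from −100 mV to −30 mV. External solution (mM): 140 NaCl, 2 CaCl₂, 10 HEPES, 10 glucose, pH 7.4.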

[7] = Terminal half life in Sprague-Dawley rat at 10 mg/kg, po; assay type: ADME, organism-based; settings: in vivo, read-out: beta t1/2
[8] = Terminal half life in Sprague-Dawley rat at 10 mg/kg, iv; assay type: ADME, organism-based; settings: in vivo, read-out: beta t1/2
[9] = Inhibition of N-type Ca2+ channel (unknown origin) by whole-cell patch clamp method; settings: Homo sapiens
[10] = Drug excretion in Sprague-Dawley rat at 10 mg/kg, iv; assay type: ADME, organism-based; settings: in vivo, read-out: Drug excretion
[11] = Apparent volume of distribution at steady state in Sprague-Dawley rat at 10 mg/kg, iv; assay type: ADME, organism-based; settings: in vivo, read-out: Vdss(app)
[12] = biological target: T1, Voltage-dependent T-type calcium channel subunit alpha-1G; experiment: Inhibition of Cav3.1 alpha1G (unknown origin) expressed in HEK293 cells assessed as decrease in KCl-induced depolarization mediated intracellular Ca2+ level at 10 uM by fluo3/AM based high throughput screening assay relative to control; assay type: cell-based
Outline: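 HEK293 cells stably expressing Cav3.1 or Cav3.2 plated at 4 × 10⁴ cells/well and used the next day. Loaded 60 min at room temperature with […] fluo3/AM plus 0.001% Pluronic F-127 in HEPES-buffered saline (1.8 mM CaCl₂, pH 7.4). Ca²⁺ fluorescence read on FDSS6000 as % inhibition, compound at […].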

Rattus norvegicus [13] = experiment: Antineuropathic pain activity in rat spinal nerve ligation model assessed as effect on mechanical allodynia by measuring frequency of paw withdrawal at 100 mg/kg, po measured at 5 hrs relative to gabapentin; assay type: functional; outline: as §1
Rattus norvegicus [14] = experiment: Antineuropathic pain activity in rat spinal nerve ligation model assessed as effect on mechanical allodynia by measuring frequency of paw withdrawal at 100 mg/kg, po measured at 5 hrs relative to control; assay type: functional; outline: as §1
[15] = biological target: Voltage-gated inwardly rectifying potassium channel KCNH2 (Homo sapiens, UniProt Q12809); experiment: Inhibition of human ERG expressed in CHOK1 cells by whole-cell patch clamp method; assay type: cell-based, CHO-K1
[16] = Drug uptake in Sprague-Dawley rat brain at 10 mg/kg, po at 2 hrs post dose; assay type: ADME, organism-based; settings: read-out: Drug uptake
[17] = Ratio of drug level in brain to plasma in Sprague-Dawley rat at 10 mg/kg, po at 2 hrs post dose; assay type: ADME, organism-based; settings: read-out: BPR
Rattus norvegicus [18] = experiment: Antineuropathic pain activity in rat spinal nerve ligation model assessed as effect on cold allodynia by measuring frequency of paw withdrawal at 100 mg/kg, po measured at 3 hrs relative to control; assay type: functional; outline: as §1
[19] = Mean residence time in Sprague-Dawley rat at 10 mg/kg, iv; assay type: ADME, organism-based; settings: in vivo
[20] = AUC (0 to infinity) in Sprague-Dawley rat at 10 mg/kg, po; assay type: ADME, organism-based; parameters: dose 10 mg/kg, time infinity, route oral; settings: in vivo
Rattus norvegicus [21] = experiment: Antineuropathic pain activity in rat spinal nerve ligation model assessed as effect on mechanical allodynia by measuring frequency of paw withdrawal at 100 mg/kg, po measured at 1 hr relative to gabapentin; assay type: functional; outline: as §1
CYP1A2 = biological target: T2, CYP1A2 (Homo sapiens, UniProt P05177); experiment: Inhibition of human CYP1A2 assessed as remaining activity at 10 uM using vivid CYP450 substrate measured after 15 mins by fluorescence assay relative to alpha-naphthoflavon; assay type: ADME; settings: probe vivid CYP450 substrate, read-out: Activity; outline: as §2
T2 sequence (P05177 whole entry): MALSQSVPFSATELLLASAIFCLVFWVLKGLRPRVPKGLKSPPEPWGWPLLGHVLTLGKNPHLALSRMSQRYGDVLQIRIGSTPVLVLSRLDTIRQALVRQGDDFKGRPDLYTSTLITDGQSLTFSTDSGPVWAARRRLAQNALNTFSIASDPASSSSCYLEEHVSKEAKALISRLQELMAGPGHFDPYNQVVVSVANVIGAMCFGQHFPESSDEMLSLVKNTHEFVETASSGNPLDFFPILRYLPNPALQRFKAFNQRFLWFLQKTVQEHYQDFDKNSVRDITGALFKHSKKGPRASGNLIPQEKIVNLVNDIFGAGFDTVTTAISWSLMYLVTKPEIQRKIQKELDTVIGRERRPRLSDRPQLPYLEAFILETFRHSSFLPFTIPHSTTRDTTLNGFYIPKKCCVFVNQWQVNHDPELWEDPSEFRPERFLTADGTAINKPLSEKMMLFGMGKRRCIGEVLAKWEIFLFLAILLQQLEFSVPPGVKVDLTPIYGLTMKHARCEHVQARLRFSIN

CYP3A4 = CYP3A4 (Homo sapiens, UniProt P08684); experiment: Inhibition of human CYP3A4 assessed as remaining activity at 10 uM using vivid CYP450 substrate measured after 15 mins by fluorescence assay relative to ketoconazole; assay type: ADME; settings: probe vivid CYP450 substrate, read-out: Activity; outline: as §2
[22] = biological target: Voltage-dependent T-type calcium channel subunit alpha-1H (Homo sapiens, UniProt O95180); experiment: Inhibition of Cav3.2 alpha1H (unknown origin) expressed in HEK293 cells by whole-cell patch clamp method; assay type: cell-based; outline: as §3
[23] = Tmax in Sprague-Dawley rat at 10 mg/kg, po; assay type: ADME, organism-based; settings: in vivo
[24] = Drug excretion in Sprague-Dawley rat at 10 mg/kg, po; assay type: ADME, organism-based; settings: in vivo, read-out: Drug excretion

T1 sequence (O43497 whole entry): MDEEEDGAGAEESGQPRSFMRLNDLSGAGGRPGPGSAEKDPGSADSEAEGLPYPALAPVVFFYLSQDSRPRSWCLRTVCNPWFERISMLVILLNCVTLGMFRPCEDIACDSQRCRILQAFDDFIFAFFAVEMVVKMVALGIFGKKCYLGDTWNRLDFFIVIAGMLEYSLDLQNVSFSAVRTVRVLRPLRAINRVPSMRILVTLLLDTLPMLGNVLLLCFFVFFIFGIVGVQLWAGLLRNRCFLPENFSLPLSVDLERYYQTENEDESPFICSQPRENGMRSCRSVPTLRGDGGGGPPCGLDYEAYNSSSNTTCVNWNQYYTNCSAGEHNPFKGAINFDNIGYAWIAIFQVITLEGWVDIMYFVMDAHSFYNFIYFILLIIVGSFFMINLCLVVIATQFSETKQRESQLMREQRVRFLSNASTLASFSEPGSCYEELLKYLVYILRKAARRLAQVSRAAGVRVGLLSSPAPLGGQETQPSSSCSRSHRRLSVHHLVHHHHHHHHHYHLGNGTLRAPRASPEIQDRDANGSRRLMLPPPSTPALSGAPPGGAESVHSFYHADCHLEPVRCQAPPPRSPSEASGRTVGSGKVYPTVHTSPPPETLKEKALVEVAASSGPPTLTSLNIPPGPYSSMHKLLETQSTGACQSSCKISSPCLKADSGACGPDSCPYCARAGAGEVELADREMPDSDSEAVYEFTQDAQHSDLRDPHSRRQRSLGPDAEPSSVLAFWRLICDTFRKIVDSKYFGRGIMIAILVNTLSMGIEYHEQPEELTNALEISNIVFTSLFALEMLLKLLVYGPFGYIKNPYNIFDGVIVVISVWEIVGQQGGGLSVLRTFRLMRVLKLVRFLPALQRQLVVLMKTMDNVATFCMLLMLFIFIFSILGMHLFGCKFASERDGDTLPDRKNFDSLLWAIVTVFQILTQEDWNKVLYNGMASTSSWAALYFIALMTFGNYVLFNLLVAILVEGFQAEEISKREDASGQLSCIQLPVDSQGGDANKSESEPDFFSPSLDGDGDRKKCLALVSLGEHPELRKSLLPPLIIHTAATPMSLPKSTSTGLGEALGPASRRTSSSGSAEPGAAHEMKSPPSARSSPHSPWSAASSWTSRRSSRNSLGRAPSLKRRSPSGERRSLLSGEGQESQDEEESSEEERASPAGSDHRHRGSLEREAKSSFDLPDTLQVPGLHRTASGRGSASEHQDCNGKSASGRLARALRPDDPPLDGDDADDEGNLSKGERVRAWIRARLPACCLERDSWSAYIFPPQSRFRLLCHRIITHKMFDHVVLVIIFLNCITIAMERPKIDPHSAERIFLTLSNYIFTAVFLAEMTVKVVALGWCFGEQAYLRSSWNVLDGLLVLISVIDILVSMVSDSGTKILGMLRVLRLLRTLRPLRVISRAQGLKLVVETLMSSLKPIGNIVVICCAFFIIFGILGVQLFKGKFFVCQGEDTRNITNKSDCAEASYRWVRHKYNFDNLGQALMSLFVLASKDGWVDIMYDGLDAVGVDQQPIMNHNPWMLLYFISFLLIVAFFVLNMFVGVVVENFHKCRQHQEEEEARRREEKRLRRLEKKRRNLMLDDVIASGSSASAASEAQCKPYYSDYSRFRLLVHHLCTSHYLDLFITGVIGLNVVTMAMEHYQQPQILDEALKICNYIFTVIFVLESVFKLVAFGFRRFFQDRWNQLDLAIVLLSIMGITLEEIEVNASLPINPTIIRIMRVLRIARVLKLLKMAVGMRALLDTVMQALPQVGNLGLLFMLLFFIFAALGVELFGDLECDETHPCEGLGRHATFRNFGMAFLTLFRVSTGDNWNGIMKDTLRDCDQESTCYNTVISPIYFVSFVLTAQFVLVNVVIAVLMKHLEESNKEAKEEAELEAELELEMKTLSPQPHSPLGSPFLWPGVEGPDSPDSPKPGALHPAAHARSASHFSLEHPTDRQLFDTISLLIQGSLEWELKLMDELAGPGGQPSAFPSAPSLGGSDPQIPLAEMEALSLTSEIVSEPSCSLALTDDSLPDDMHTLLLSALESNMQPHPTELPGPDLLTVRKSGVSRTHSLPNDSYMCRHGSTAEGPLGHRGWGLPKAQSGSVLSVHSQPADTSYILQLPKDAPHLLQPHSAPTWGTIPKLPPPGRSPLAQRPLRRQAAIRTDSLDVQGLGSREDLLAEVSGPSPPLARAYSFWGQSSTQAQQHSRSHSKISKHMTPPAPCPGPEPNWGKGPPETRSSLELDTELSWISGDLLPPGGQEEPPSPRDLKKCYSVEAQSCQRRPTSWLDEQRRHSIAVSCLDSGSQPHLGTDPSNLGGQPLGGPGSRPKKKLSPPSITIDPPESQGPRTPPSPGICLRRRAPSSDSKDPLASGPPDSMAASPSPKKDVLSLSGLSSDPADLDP
Sequence of Voltage-gated inwardly rectifying potassium channel KCNH2 (Q12809 whole entry): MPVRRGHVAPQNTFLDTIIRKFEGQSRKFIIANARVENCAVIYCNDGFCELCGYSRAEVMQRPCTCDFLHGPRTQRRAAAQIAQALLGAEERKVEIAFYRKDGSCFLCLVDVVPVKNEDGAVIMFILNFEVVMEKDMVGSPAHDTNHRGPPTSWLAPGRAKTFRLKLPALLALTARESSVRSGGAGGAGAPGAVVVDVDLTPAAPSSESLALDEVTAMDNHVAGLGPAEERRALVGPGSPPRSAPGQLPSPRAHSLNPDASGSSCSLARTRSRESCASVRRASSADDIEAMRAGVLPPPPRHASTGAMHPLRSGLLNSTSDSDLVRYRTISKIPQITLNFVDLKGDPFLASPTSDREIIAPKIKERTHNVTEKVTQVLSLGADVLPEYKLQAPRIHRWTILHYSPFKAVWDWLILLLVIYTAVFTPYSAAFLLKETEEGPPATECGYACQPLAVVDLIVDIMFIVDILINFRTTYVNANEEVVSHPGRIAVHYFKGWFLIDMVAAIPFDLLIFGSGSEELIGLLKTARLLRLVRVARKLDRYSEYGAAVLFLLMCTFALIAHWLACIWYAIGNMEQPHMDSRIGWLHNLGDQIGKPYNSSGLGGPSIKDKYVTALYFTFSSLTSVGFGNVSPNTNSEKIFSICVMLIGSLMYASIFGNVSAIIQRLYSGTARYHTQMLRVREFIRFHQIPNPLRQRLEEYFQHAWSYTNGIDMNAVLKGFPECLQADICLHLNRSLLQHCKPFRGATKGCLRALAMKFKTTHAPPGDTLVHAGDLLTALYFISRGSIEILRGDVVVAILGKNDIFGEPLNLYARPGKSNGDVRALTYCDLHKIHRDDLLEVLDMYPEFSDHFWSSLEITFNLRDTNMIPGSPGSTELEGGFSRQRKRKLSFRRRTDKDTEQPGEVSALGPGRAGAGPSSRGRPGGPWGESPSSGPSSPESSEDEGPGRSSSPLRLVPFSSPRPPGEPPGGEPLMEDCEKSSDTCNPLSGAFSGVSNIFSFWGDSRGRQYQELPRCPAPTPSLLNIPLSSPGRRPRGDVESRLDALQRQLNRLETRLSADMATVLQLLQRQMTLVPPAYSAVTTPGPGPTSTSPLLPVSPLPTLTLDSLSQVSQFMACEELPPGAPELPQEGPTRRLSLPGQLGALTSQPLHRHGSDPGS
Sequence of CYP2C9 (P11712 whole entry, canonical isoform): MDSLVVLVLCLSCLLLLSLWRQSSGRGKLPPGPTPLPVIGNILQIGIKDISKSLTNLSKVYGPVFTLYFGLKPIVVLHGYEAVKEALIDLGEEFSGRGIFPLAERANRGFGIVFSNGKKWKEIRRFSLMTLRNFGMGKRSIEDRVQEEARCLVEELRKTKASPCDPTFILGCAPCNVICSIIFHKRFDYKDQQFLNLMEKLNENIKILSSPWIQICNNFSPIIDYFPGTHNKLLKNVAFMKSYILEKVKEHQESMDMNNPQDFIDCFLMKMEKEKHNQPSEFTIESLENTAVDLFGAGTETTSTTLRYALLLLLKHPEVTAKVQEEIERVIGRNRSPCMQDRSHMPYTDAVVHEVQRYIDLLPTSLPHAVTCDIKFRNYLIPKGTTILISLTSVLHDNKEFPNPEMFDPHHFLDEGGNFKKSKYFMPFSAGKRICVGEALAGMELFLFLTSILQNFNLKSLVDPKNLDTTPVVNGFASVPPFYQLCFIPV
Sequence of CYP3A4 (P08684 whole entry): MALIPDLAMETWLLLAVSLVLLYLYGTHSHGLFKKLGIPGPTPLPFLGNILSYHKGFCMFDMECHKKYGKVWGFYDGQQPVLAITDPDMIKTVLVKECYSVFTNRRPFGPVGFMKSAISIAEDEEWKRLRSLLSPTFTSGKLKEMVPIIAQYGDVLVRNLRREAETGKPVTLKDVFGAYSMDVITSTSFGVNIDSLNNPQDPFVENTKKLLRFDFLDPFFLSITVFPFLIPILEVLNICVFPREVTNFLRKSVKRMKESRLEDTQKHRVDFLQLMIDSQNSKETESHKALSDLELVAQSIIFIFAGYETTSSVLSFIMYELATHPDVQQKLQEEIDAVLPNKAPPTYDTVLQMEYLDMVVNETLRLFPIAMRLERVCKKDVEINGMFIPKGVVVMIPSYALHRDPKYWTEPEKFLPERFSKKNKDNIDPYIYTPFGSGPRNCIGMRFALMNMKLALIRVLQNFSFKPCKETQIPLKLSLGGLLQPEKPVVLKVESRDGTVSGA

concentration at 2 h [3]: 50 ng/mL
activity at 0.25 h, 10 µM (CYP2C9): 30.4%
concentration at 2 h [5]: 366 ng/mL
pIC50 [6]: 5.49
half-life [7]: 66.8 min
half-life [8]: 55.7 min
pIC50 [9]: 4.84
dose excreted [10]: 0%
Vd [11]: 4.95 L/kg
inhibition [12]: 64.1%
concentration at 2 h [16]: 8.6 ng/mL
Kp at 2 h [17]: 0.19
MRT [19]: 58 min
AUC(0-inf) [20]: 168 ng·h/mL
activity at 0.25 h, 10 µM (CYP1A2): 45.6%
activity at 0.25 h, 10 µM (CYP3A4): 80.1%
pIC50 [22]: 5.68
Tmax [23]: 1.1 h
dose excreted [24]: 0%
SMILES: CC(C)Cc1cc(CNS(=O)(=O)c2cccc(F)c2)nn1-c1ccccc1
MPE (Rattus norvegicus [1]): 88.93%
MPE (Rattus norvegicus [2]): 1.63%
MPE (Rattus norvegicus [4]): 202.07%
MPE (Rattus norvegicus [13]): 43.02%
MPE (Rattus norvegicus [14]): 19.48%
pIC50 [15]: 4.84
MPE (Rattus norvegicus [18]): 73.87%
MPE (Rattus norvegicus [21]): 14.78%
